We go through one compound from ChEMBL document CHEMBL1800054, “Thiazolides as novel antiviral agents. 1. Inhibition of hepatitis B virus replication” (J Med Chem, 2011).

The nature of series [1]: Cytotoxicity against human HepG2(2.2.15) cells after 24 hrs by neutral red dye uptake assay. Type of series: cell-based. The following applies: HepG2(2.2.15) cells. An outline of the steps:
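Confluent chronically HBV-producing 2.2.15 cultures given nine consecutive daily doses of compound; neutral red dye uptake read 24 hr after the last dose.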

Series [2] deals with Hepatitis B virus. The series can be described thus: Antiviral activity against Hepatitis B virus infected in human HepG2(2.2.15) cells assessed as decrease in extracellular viral DNA measured 24 hrs after last dose. The series is classed as functional, organism-based. The settings on record: HepG2 2.2.15, 24 h. An outline of the steps: (§1)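 Confluent 2.2.15 cells (HepG2 line chronically producing HBV) in 96-well culture; nine consecutive daily doses of compound. HBV DNA (extracellular virion or intracellular replication intermediates) quantified by blot hybridization 24 hr after the last dose. Cytotoxicity measured by neutral red uptake 24 hr after the last dose.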

For series [3], the system named is Hepatitis B virus. The series can be described thus: Antiviral activity against Hepatitis B virus infected in human HepG2(2.2.15) cells assessed as decrease in intracellular viral DNA measured 24 hrs after last dose. Type of series: functional, organism-based. The following applies: HepG2 2.2.15, 24 h. An outline of the steps: as §1
The subject of series [4] is Plasma. The experiment in a line: Metabolic stability in human plasma assessed as plasma esterase-induced compound deacetylation. Type of series: ADME, cell-free.
Series [5] relates to Plasma. The experiment in a line: Protein binding in human plasma. The series is classed as ADME, cell-free.

In turn, `CC(=O)Oc1ccccc1C(=O)Nc1ncc([N+](=O)[O-])s1` [NITAZOXANIDE] came in with a CC50 at 24 h in series [1] of more than 100000 nM. The EC50 in series [2] is 120 nM; in series [3], 590 nM. Moreover, in series [4], the t1/2 came to 6 min. Moreover, in series [5], the PPB is on record as more than 95%.

As a reminder, the CC50 is the concentration giving 50% cytotoxicity. A word on the EC50: it is the concentration at which the effect is half-maximal.
